In ChEMBL document CHEMBL4342500, “Modulating Heparanase Activity: Tuning Sulfation Pattern and Glycosidic Linkage of Oligosaccharides” (J Med Chem, 2020) one finds inhibition, IC50 and Kd data, which are given here for three compounds.

Assay [1] deals with MIN6. Nature of the assay: Inhibition of ROS production in mouse MIN6 cells at 15 uM incubated for 24 hrs by mitochondrial ROS probe staining based fluorescence microscopic method. Format: functional, cell-based. In a few lines: (§1)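 MIN6 mouse insulinoma cells in high-glucose DMEM, 10% FBS, 50 μM β-mercaptoethanol, seeded in 4-well slide chambers. At ~50% confluency, switched to conditioned medium from heparanase-producing or control CHO cells and given PBS vehicle or inhibitor for 24 h. Stained with mitochondrial ROS tracker (100 nM); fluorescence imaged by microscopy and extent/intensity quantified.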

A further assay addresses Coagulation factor X (Homo sapiens, UniProt P00742). The assay can be described thus: Inhibition of coagulation factor 10a (unknown origin) incubated for 2 mins in presence of AT3 by chromogenic substrate based […] assay. The procedure, abridged:
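Two-stage chromogenic anti-FXa: sample (heparin 0.002-500 nM or trisaccharide 3.9-4000 nM) with ATIII (0.04 IU), 2 min at 37 °C; FXa (0.32 μg) added, 2 min at 37 °C; chromogenic substrate added, stopped after 2 min with citric acid (20 g/L). Absorbance at 405 nm in triplicate, minus reverse-order sample blank.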

The next assay has as its target T1, Platelet factor 4 (Homo sapiens, UniProt P02776).
T1 sequence (P02776 whole entry): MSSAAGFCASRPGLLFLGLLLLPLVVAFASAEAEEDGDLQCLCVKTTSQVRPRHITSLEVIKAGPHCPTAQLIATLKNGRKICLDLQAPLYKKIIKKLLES
Nature of the assay: Binding affinity to PF4 (unknown origin) by BLI assay. The procedure, abridged: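 PF4 (100 nM) mixed with ligand (0.08-250 μM trisaccharide; heparin 0.4-400 nM); free PF4 probed against biotin-heparin (5 μg/mL, 18 kDa) loaded on streptavidin biosensors. Mass-transport conditions; response fitted to a solution-affinity equation.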

In assay [2] the target is T2, Heparanase (Homo sapiens) (UniProt Q9Y251).
T2 sequence (whole entry): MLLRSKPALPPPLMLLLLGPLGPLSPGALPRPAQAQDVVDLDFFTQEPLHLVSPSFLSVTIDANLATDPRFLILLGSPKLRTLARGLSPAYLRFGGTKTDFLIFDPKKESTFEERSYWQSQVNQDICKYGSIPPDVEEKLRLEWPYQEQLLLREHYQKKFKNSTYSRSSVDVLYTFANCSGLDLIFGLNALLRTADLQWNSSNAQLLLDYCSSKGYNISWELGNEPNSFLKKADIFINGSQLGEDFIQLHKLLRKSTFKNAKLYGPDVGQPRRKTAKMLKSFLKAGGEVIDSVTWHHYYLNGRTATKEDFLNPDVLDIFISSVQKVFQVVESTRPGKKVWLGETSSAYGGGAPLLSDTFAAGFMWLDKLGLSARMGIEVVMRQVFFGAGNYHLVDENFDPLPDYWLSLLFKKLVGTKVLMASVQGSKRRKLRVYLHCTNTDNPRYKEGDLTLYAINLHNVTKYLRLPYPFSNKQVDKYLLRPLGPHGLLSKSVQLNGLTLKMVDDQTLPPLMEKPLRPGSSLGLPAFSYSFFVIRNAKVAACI
The assay can be described thus: Inhibition of heparanase (unknown origin) assessed as reduction in ROS-mediated SOD1 mRNA level in mouse MIN6 cells co-incubated with heparanase-producing CHO cells at 15 uM incubated for 24 hrs by qRT-PCR analysis. It counts as cell-based. The procedure, abridged:
(§2)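 MIN6 cells grown in high-glucose DMEM/10% FBS/50 μM β-mercaptoethanol, cultured at ~50% confluency in conditioned medium from heparanase-producing or control CHO cells with PBS vehicle or inhibitor for 24 h. Total RNA extracted with Trizol; cDNA made from 500 ng RNA; transcripts measured by quantitative real-time PCR.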
In general terms: Real-time PCR tracks product formation cycle by cycle.

Another assay deals with T3, Heparanase (Homo sapiens, UniProt Q9Y251).
T3 sequence (Q9Y251 whole entry): T2 sequence (whole entry)
Nature of the assay: Inhibition of heparanase (unknown origin) using biotin-heparan sulfate-Eu cryptate as substrate preincubated for 10 mins followed by substrate addition and measured after 60 mins by TR-FRET assay. For orientation: Time-resolved FRET reads energy transfer from a long-lived donor to a nearby acceptor.

Another assay has as its target Prothrombin (Homo sapiens, UniProt P00734). Nature of the assay: Inhibition of coagulation factor 2a (unknown origin) incubated for 2 mins in presence of AT3 by chromogenic substrate based […] assay. In a few lines:
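Two-stage chromogenic anti-FIIa: sample (heparin 0.002-500 nM or trisaccharide 3.9-4000 nM) with ATIII (0.01 IU), 2 min at 37 °C; FIIa (1.2 nkat) added, 2 min at 37 °C; chromogenic substrate added, stopped after 2 min with citric acid (20 g/L). A405 read in triplicate; reverse-order sample blank subtracted.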

Assay [3] addresses T2, Heparanase (Homo sapiens). The assay can be described thus: Inhibition of heparanase (unknown origin) assessed as reduction in ROS-mediated ERO1alpha mRNA level in mouse MIN6 cells co-incubated with heparanase-producing CHO cells at 15 uM incubated for 24 hrs by qRT-PCR analysis. Format: cell-based. The procedure, abridged: as §2
The test system of assay [4] is MIN6. The assay can be described thus: Inhibition of ROS production in mouse MIN6 cells assessed as reduction in ERO1alpha mRNA level at 15 uM incubated for 24 hrs by qRT-PCR analysis. It counts as functional, cell-based. In a few lines:
as §2

The test system of assay [5] is MIN6. Nature of the assay: Inhibition of heparanase (unknown origin) assessed as reduction in ROS production in mouse MIN6 cells co-incubated with heparanase-producing CHO cells at 15 uM incubated for 24 hrs by mitochondrial ROS probe staining based fluorescence microscopic method. It counts as functional, cell-based. In a few lines:
as §1

The target of assay [6] is T2, Heparanase (Homo sapiens). Nature of the assay: Inhibition of human recombinant heparanase assessed as reduction in [35S] labeled ECM degradation at 10 ug/ml incubated for 5 hrs relative to control. The procedure, abridged: (§3)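 [35S]sulfate-labeled ECM on 35 mm dishes incubated 5 h at 37 °C with recombinant human heparanase (0.5 ng/ml), with or without inhibitor, in 1 ml containing 50 mM NaCl, 1 mM DTT, 1 mM CaCl2, 10 mM phosphate-citrate pH 6.0. Released material gel-filtered on Sepharose 6B, eluted with PBS; 0.2 ml fractions counted for radioactivity.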

Assay [7] relates to MIN6. Nature of the assay: Inhibition of ROS production in mouse MIN6 cells assessed as reduction in SOD1 mRNA level at 15 uM incubated for 24 hrs by qRT-PCR analysis. It counts as functional, cell-based. In a few lines: as §2
Assay [8] has as its target T2, Heparanase (Homo sapiens). Nature of the assay: Inhibition of human recombinant heparanase assessed as reduction in [35S] labeled ECM degradation at 50 ug/ml incubated for 5 hrs relative to control. In a few lines:
as §3

Activity calls are given as the source filed them. The calls are words filed in the database; no cut-off is given here.

Sequence of Coagulation factor X (P00742 41-179 limits assumed): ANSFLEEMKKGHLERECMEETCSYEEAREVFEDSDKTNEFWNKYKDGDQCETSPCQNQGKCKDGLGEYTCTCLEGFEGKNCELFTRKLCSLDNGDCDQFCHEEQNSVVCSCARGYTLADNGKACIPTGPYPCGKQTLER
Sequence of Coagulation factor X (P00742 235-488 limits assumed): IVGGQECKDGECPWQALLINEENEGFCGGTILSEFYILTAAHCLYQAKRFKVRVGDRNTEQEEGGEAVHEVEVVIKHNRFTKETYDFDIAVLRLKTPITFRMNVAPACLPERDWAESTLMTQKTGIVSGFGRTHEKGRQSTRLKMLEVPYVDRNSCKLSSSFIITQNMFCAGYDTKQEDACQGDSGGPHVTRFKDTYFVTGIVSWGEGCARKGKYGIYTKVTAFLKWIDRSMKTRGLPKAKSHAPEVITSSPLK

The term inhibition denotes the relative decrease from the control value, in per cent. Broadly, the IC50 is the concentration at which inhibition is half-maximal. Usually Kd stands for the constant that tells how readily two partners part at equilibrium. A higher Kd goes with lower affinity. Regarding `O=C(O)[C@H]1O[C@@H](O[C@H]2[C@H](O)[C@@H](NS(=O)(=O)O)[C@@H](OCCNS(=O)(=O)O)O[C@@H]2COS(=O)(=O)O)[C@H](O)[C@@H](O)[C@@H]1O[C@H]1O[C@H](COS(=O)(=O)O)[C@@H](O)[C@H](O)[C@H]1NS(=O)(=O)O`, the inhibition entry (in the assay on MIN6 [1]; in [2]; in assay [3]; with MIN6 [4]; in the assay with MIN6 [5]; in the assay with MIN6 [7]) was “Active” each time. The IC50 was above 2000 nM on Coagulation factor X, 393 nM on Heparanase and above 2000 nM at Prothrombin. In addition, binding on Platelet factor 4 was put at a Kd of 16000 nM. The figures for the inhibition in assay [6] and in assay [8] were 50% and 100%, respectively.
`O=C(O)[C@H]1O[C@@H](O[C@H]2[C@H](O)[C@@H](NS(=O)(=O)O)[C@H](OCCNS(=O)(=O)O)O[C@@H]2COS(=O)(=O)O)[C@H](O)[C@@H](O)[C@@H]1O[C@H]1O[C@H](COS(=O)(=O)O)[C@@H](O)[C@H](O)[C@H]1NS(=O)(=O)O`: the 50% inhibitory concentration (IC50) on Heparanase stood at 42100 nM.
Consider `CO[C@H]1O[C@H](COS(=O)(=O)O)[C@@H](O[C@@H]2O[C@@H](C(=O)O)[C@@H](O[C@H]3O[C@H](COS(=O)(=O)O)[C@@H](O[C@@H]4O[C@H](C(=O)O)[C@@H](O[C@H]5O[C@H](COS(=O)(=O)O)[C@@H](O)[C@H](O)[C@H]5NS(=O)(=O)O)[C@H](O)[C@H]4O)[C@H](OS(=O)(=O)O)[C@H]3NS(=O)(=O)O)[C@H](O)[C@H]2OS(=O)(=O)O)[C@H](O)[C@H]1NS(=O)(=O)O` [FONDAPARINUX], for which the IC50 at Coagulation factor X was found to be 11 nM.
